# Tests used:
# NCI-H460 [1] = test: Percent growth of NCI cell line, lung-nsc: NCI-H460 exposed for 48 hr at 10e-4 concentration; type: functional, Homo sapiens
# Summary of the method: (§1)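 NCI panel cell lines exposed 48 h to 10^-8, 10^-6 and 10^-4 M drug; read-out is percent growth at each concentration.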
# SNB-19 [2] = test: Percent growth of NCI cell line, CNS: SNB-19 exposed for 48 hr at 10e-4 concentration; type: functional, Homo sapiens; summary of the method: as §1
# 786-0 [3] = test: Percent growth of NCI cell line, renal: 786-0 exposed for 48 hr at 10e-6 concentration; type: functional, Homo sapiens; summary of the method: as §1
# DU-145 [4] = test: Percent growth of NCI cell line, prostate: DU-145 exposed for 48 hr at 10e-4 concentration; type: functional, Homo sapiens; summary of the method: as §1
# HCT-15 [5] = test: Percent growth of NCI cell line, colon: HCT-15 exposed for 48 hr at 10e-8 concentration; type: functional, Homo sapiens; summary of the method: as §1
# LOX IMVI = test: Percent growth of NCI cell line, melanoma: LOX IMVI exposed for 48 hr at 10e-8 concentration; type: functional, Homo sapiens; summary of the method: as §1
# [6] = Percent growth of NCI cell line, melanoma: LOX IMVI exposed for 48 hr at 10e-4 concentration; type: functional, Homo sapiens; summary of the method: as §1
# HT-29 = test: In vitro cytotoxic potency against HT-29 (human colon adenocarcinoma) cell line.; type: functional, cell-based
# HCT-15 [7] = test: Percent growth of NCI cell line, colon: HCT-15 exposed for 48 hr at 10e-4 concentration; type: functional, Homo sapiens; summary of the method: as §1
# SNB-19 [8] = test: Percent growth of NCI cell line, CNS: SNB-19 exposed for 48 hr at 10e-8 concentration; type: functional, Homo sapiens; summary of the method: as §1
# MCF7 [9] = test: Percent growth of NCI cell line, breast: MCF-7 exposed for 48 hr at 10e-8 concentration; type: functional, Homo sapiens; summary of the method: as §1
# OVCAR-4 [10] = test: Percent growth of NCI cell line, ovarian: OVCAR-4 exposed for 48 hr at 10e-8 concentration; type: functional, Homo sapiens; summary of the method: as §1
# HCT-15 [11] = test: Percent growth of NCI cell line, colon: HCT-15 exposed for 48 hr at 10e-6 concentration; type: functional, Homo sapiens; summary of the method: as §1
# DU-145 [12] = test: Percent growth of NCI cell line, prostate: DU-145 exposed for 48 hr at 10e-8 concentration; type: functional, Homo sapiens; summary of the method: as §1
# 786-0 [13] = test: Percent growth of NCI cell line, renal: 786-0 exposed for 48 hr at 10e-4 concentration; type: functional, Homo sapiens; summary of the method: as §1
# NCI-H460 [14] = test: Percent growth of NCI cell line, lung-nsc: NCI-H460 exposed for 48 hr at 10e-8 concentration; type: functional, Homo sapiens; summary of the method: as §1
# [15] = Percent growth of NCI cell line, leucemia K562 exposed for 48 hr at 10e-6 concentration; type: functional, Homo sapiens; summary of the method: as §1
# Calf thymus DNA = test: CT-DNA binding required to produce a 50% drop in fluorescence of DNA-bound ethidium.; type: nucleic-acid assay; conditions: Bos taurus
# Summary of the method: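 Ethidium displacement from calf thymus DNA in 10 mM Na2HPO4, 10 mM NaH2PO4, 1 mM EDTA, pH 7.0, containing 1.26 μM ethidium bromide and 1 μM CT-DNA. Drug added serially from ~5 mM DMSO stock; 20 °C; fluorescence excitation 546 nm, emission 595 nm. C50 = drug concentration lowering DNA-bound ethidium fluorescence by 50%, mean of three determinations.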
# LoVo [16] = test: Cytotoxicity activity on LoVo human adenocarcinoma cell line after 144 hr of drug exposure; type: functional, cell-based
# Summary of the method: (§2)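 LoVo (sensitive) and LoVo/Dx (resistant) human colon adenocarcinoma cells seeded at 2.5 × 10^5 cells/mL medium; drug solutions added to culture.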
# DU-145 [17] = test: Percent growth of NCI cell line, prostate: DU-145 exposed for 48 hr at 10e-6 concentration; type: functional, Homo sapiens; summary of the method: as §1
# SNB-19 [18] = test: Percent growth of NCI cell line, CNS: SNB-19 exposed for 48 hr at 10e-6 concentration; type: functional, Homo sapiens; summary of the method: as §1
# [19] = Percent growth of NCI cell line, leucemia K562 exposed for 48 hr at 10e-8 concentration; type: functional, Homo sapiens; summary of the method: as §1
# [20] = Percent growth of NCI cell line, leucemia K562 exposed for 48 hr at 10e-4 concentration; type: functional, Homo sapiens; summary of the method: as §1
# 786-0 [21] = test: Percent growth of NCI cell line, renal: 786-0 exposed for 48 hr at 10e-8 concentration; type: functional, Homo sapiens; summary of the method: as §1
# LoVo [22] = test: Cytotoxicity activity on LoVo human adenocarcinoma cell line after 1 hr of drug exposure; type: functional, cell-based
# Summary of the method: (§3)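 LoVo (sensitive) and LoVo/Dx (resistant) human colon adenocarcinoma cells seeded at 2.5 × 10^5 cells/mL medium; drug solutions added to culture. IC50 = drug concentration inhibiting cell growth by 50%, assays in triplicate.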
# LoVo [23] = test: Cytotoxicity activity on LoVo/Dx human adenocarcinoma cell line after 144 hr of drug exposure; type: functional, cell-based; summary of the method: as §2
# LoVo [24] = test: Cytotoxicity activity on LoVo/Dx human adenocarcinoma cell line after 1 hr of drug exposure; type: functional, cell-based; summary of the method: as §3
# OVCAR-4 [25] = test: Percent growth of NCI cell line, ovarian: OVCAR-4 exposed for 48 hr at 10e-6 concentration; type: functional, Homo sapiens; summary of the method: as §1
# MCF7 [26] = test: Percent growth of NCI cell line, breast: MCF-7 exposed for 48 hr at 10e-6 concentration; type: functional, Homo sapiens; summary of the method: as §1
# NCI-H460 [27] = test: Percent growth of NCI cell line, lung-nsc: NCI-H460 exposed for 48 hr at 10e-6 concentration; type: functional, Homo sapiens; summary of the method: as §1
# MCF7 [28] = test: Percent growth of NCI cell line, breast: MCF-7 exposed for 48 hr at 10e-4 concentration; type: functional, Homo sapiens; summary of the method: as §1
# [29] = Percent growth of NCI cell line, melanoma: LOX IMVI exposed for 48 hr at 10e-6 concentration; type: functional, Homo sapiens; summary of the method: as §1
# OVCAR-4 [30] = test: Percent growth of NCI cell line, ovarian: OVCAR-4 exposed for 48 hr at 10e-4 concentration; type: functional, Homo sapiens; summary of the method: as §1
smiles,measurement,setting,value
CN(C)CCn1c(=O)c2ccc3c4c(nn3CCN(C)C)c3cc(N)ccc3n(c1=O)c24,Growth,NCI-H460 [1],-64%
same,Growth,SNB-19 [2],-69%
same,Growth,786-0 [3],-44%
same,Growth,DU-145 [4],-67%
same,Growth,HCT-15 [5],54%
same,Growth,LOX IMVI,47%
same,Growth,[6],-50%
same,IC50,HT-29,3.7 nM
same,Growth,HCT-15 [7],-75%
same,Growth,SNB-19 [8],43%
same,Growth,MCF7 [9],62%
same,Growth,OVCAR-4 [10],55%
same,Growth,HCT-15 [11],-25%
same,Growth,DU-145 [12],59%
same,Growth,786-0 [13],-95%
same,Growth,NCI-H460 [14],16%
same,Growth,[15],7%
same,C50,Calf thymus DNA,0.0009 µM
same,IC50,LoVo [16],0.52 nM
same,Growth,DU-145 [17],-11%
same,Growth,SNB-19 [18],-14%
same,Growth,[19],45%
same,Growth,[20],-15%
same,Growth,786-0 [21],23%
same,IC50,LoVo [22],130 nM
same,IC50,LoVo [23],16 nM
same,IC50,LoVo [24],550 nM
same,Growth,OVCAR-4 [25],-47%
same,Growth,MCF7 [26],-6%
same,Growth,NCI-H460 [27],-28%
same,Growth,MCF7 [28],-65%
same,Growth,[29],-28%
same,Growth,OVCAR-4 [30],-51%
